Reference: ChEMBL document CHEMBL4177578, “Synthesis, pharmacological activities and molecular docking studies of pyrazolyltriazoles as anti-bacterial and anti-inflammatory agents” (Bioorg Med Chem, 2017)
Values after ≈ are worked out from the molar mass of the structure shown. Active and inactive are the calls of the source. No cut-off for these calls is given here.

How the values were obtained:
Format in all cases: functional
[1] = system: Salmonella typhi; experiment: Antimicrobial activity against Salmonella typhi incubated for 12 to 16 hrs followed by plating in nutrient agar by tube dilution method
In short: (§1)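 After 12-16 h at 37 °C in tube dilution (500 to 1.9 µg/mL; 1 mL inoculum at OD 0.2), the culture from each tube was plated on nutrient agar. MBC is the concentration at which cells are completely killed.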

[2] = Anti-inflammatory activity at 50 ug/ml using bovine serum albumin and egg albumin proteins incubated at 37 degC for 20 mins and then heated to 95 degC for 20 mins by UV-visible Spectrophotometry based protein denaturation method
In short: (§2)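 Albumin (bovine serum or egg) at 1% in 50 mM sodium phosphate buffer pH 6.4. Mixture is 0.1 ml test sample (1 mg/ml) plus 0.2 ml albumin, made to 5 ml with buffer. Held 37 °C for 20 min, then 95 °C for 20 min. Cooled to room temperature, turbidity read at 660 nm. % inhibition = (Abs control − Abs sample)/Abs control × 100. Triplicate, averaged.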

[3] = Anti-inflammatory activity at 100 ug/ml using bovine serum albumin and egg albumin proteins incubated at 37 degC for 20 mins and then heated to 95 degC for 20 mins by UV-visible Spectrophotometry based protein denaturation method; in short: as §2
[4] = system: Salmonella typhi; experiment: Antimicrobial activity against Salmonella typhi incubated for 12 to 16 hrs by tube dilution method
In short: (§3)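 Broth tube dilution, two-fold serial dilutions from 500 to 1.9 µg/mL plus a drug-free control tube. Each tube inoculated with 1 mL culture at OD 0.2 (~McFarland standard), 37 °C for 12-16 h. Turbidity compared with the control tube. MIC is the lowest concentration giving complete growth inhibition.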

[5] = system: Salmonella typhi; experiment: Antimicrobial activity against Salmonella typhi at 1 mg/ml incubated for 20 to 30 mins followed by incubation for 24 hrs at 37 degC by agar plate method; conditions: for diameter of the inhibition zone (DIZ): Salmonella enterica subsp. enterica serovar Typhi
In short: (§4)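 Agar well diffusion on nutrient agar. Plates swabbed with 60 µL inoculum, 8 mm wells loaded with 100 µL sample at 1.0 mg/mL, streptomycin standard and control in separate wells. Plates held 20–30 min at 4 °C for diffusion, then 24 h at 37 °C. Zone diameter read in mm; triplicate.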

[6] = system: Micrococcus luteus; experiment: Antimicrobial activity against Micrococcus luteus at 1 mg/ml incubated for 20 to 30 mins followed by incubation for 24 hrs at 37 degC by agar plate method
In short: (§5)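 Agar well diffusion on nutrient agar. Plates swabbed with 60 µL inoculum; 8 mm wells loaded with 100 µL of compound at 1.0 mg/mL. Held 20–30 min at 4 °C for diffusion, then 24 h at 37 °C. Inhibition zone diameter read in mm. Triplicate.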

[7] = system: Micrococcus luteus; experiment: Antimicrobial activity against Micrococcus luteus incubated for 12 to 16 hrs by tube dilution method
In short: (§6)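 Tube dilution, serial from 500 to 1.9 µg/mL, plus drug-free control tube. Each tube inoculated with 1 mL culture at OD 0.2, incubated 37 °C for 12–16 h. MIC is the lowest concentration with no growth by turbidity. MBC is found by plating each tube on nutrient agar: the lowest concentration at which all cells are killed.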

[8] = Anti-inflammatory activity using bovine serum albumin and egg albumin proteins incubated at 37 degC for 20 mins and then heated to 95 degC for 20 mins by UV-visible Spectrophotometry based protein denaturation method; in short: as §2
[9] = system: Salmonella paratyphi; experiment: Antimicrobial activity against Salmonella paratyphi incubated for 12 to 16 hrs by tube dilution method; in short: as §3
[10] = system: Micrococcus luteus; experiment: Antimicrobial activity against Micrococcus luteus incubated for 12 to 16 hrs followed by plating in nutrient agar by tube dilution method; in short: as §6
[11] = system: Salmonella paratyphi; experiment: Antimicrobial activity against Salmonella paratyphi incubated for 12 to 16 hrs followed by plating in nutrient agar by tube dilution method; in short: as §1
[12] = system: Staphylococcus aureus; experiment: Antimicrobial activity against Staphylococcus aureus at 1 mg/ml incubated for 20 to 30 mins followed by incubation for 24 hrs at 37 degC by agar plate method; in short: as §5
[13] = system: Salmonella paratyphi; experiment: Antimicrobial activity against Salmonella paratyphi at 1 mg/ml incubated for 20 to 30 mins followed by incubation for 24 hrs at 37 degC by agar plate method; conditions: for diameter of the inhibition zone (DIZ): Salmonella enterica subsp. enterica serovar Paratyphi A; in short: as §4
[14] = Salmonella enterica subsp. enterica serovar Typhi
[15] = Salmonella enterica subsp. enterica serovar Paratyphi A
[16] = Salmonella enterica, read-out: DIZ

Structure (SMILES) | MBC [1, 14] | inhibition [2] | inhibition [3] | MIC [4, 14] | diameter of the inhibition zone (DIZ) [5] | diameter of the inhibition zone (DIZ) [6] | MIC [7] | IC50 [8] | MIC [9, 15] | MBC [10] | MBC [11, 15] | diameter of the inhibition zone (DIZ) [12] | diameter of the inhibition zone (DIZ) [13] | also measured
CCOC(=O)c1nnn(Cc2cn(-c3ccc(C)cc3)nc2-c2ccccc2)c1C(=O)OCC | inactive | inactive | inactive | inactive | inactive | inactive | inactive | Not Active | inactive | inactive | inactive | inactive | inactive | –
Cc1ccc(-n2cc(CN=[N+]=[N-])c(-c3ccccc3)n2)cc1 | inactive | inactive | inactive | inactive | inactive | inactive | inactive | Not Active | inactive | inactive | inactive | inactive | inactive | –
[N-]=[N+]=NCc1cn(-c2ccccc2)nc1-c1ccc(Cl)cc1Cl | inactive | inactive | inactive | inactive | inactive | inactive | inactive | Not Active | inactive | inactive | inactive | inactive | inactive | –
Fc1ccc(-c2cn(Cc3cn(-c4ccccc4)nc3-c3ccccc3)nn2)cc1 | inactive | inactive | inactive | inactive | inactive | inactive | inactive | Not Active | inactive | inactive | inactive | inactive | inactive | –
[N-]=[N+]=NCc1cn(-c2ccccc2)nc1-c1ccccc1 | inactive | inactive | inactive | inactive | inactive | inactive | inactive | Not Active | inactive | inactive | inactive | inactive | inactive | –
COc1ccc(-c2cn(Cc3cn(-c4ccccc4)nc3-c3ccccc3)nn2)c(C)c1 | inactive | inactive | inactive | inactive | inactive | inactive | inactive | Not Active | inactive | inactive | inactive | inactive | inactive | –
CN[C@@H]1[C@H](O[C@H]2[C@H](O[C@H]3[C@H](O)[C@@H](O)[C@H](N=C(N)N)[C@@H](O)[C@@H]3N=C(N)N)O[C@@H](C)[C@]2(O)C=O)O[C@@H](CO)[C@H](O)[C@H]1O [STREPTOMYCIN] | – | – | – | – | – | – | 6.25 µg/mL (≈ 10.7 µM) | – | – | 6.25 µg/mL (≈ 10.7 µM) | – | – | – | MBC ([1]; Salmonella enterica): 6.25 µg/mL (≈ 10.7 µM); MIC ([4]; Salmonella enterica): 6.25 µg/mL (≈ 10.7 µM); zone of inhibition at 1000 µg/mL [5, 16]: 27 mm; zone of inhibition at 1000 µg/mL ([6]; read-out: DIZ): 22.5 mm; MIC ([9]; Salmonella enterica): 6.25 µg/mL (≈ 10.7 µM); MBC ([11]; Salmonella enterica): 6.25 µg/mL (≈ 10.7 µM); zone of inhibition at 1000 µg/mL ([12]; read-out: DIZ): 20.3 mm; zone of inhibition at 1000 µg/mL [13, 16]: 30 mm
